This passage reports MIC results from ChEMBL document CHEMBL1125632, “Synthesis and copper-dependent antimycoplasmal activity of amides and amidines derived from 2-amino-1,10-phenanthroline” (1991).

≈ marks a conversion by molar mass, not a printed value.

Usually MIC stands for the smallest concentration in the dilution series that meets the test's criterion for growth inhibition.

For test [1], the system named is Mycoplasmoides gallisepticum. The test is described as follows: Minimum inhibitory concentration measured against Mycoplasma gallisepticum K514 in the absence of extra copper. The class given is functional. The essentials:
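M. gallisepticum K514 grown in modified Adler medium (peptone, yeast extract, glucose, heat-inactivated horse serum, benzylpenicillin, phenol red, pH 8.0). No added copper. Compounds dissolved in DMSO (final 1.25%) and tested as serial 2-fold dilutions in duplicate, 3 nM to 100 μM. Tubes with 3 mL medium received 1 mL fresh culture and were held 24 h at 37 °C. MIC is the lowest concentration giving no indicator colour change.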

The subject of test [2] is Mycoplasmoides gallisepticum. The test is described as follows: Minimum inhibitory concentration measured against Mycoplasma gallisepticum K514 in the presence of extra copper. The class given is functional. The essentials: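 M. gallisepticum K514 grown in modified Adler medium (peptone, yeast extract, glucose, horse serum, benzylpenicillin, phenol red, pH 8.0) with CuSO4 at 40 μM final. Compounds in DMSO (1.25% final), serial 2-fold dilutions in duplicate over 3 nM–100 μM. 3 mL medium plus 1 mL fresh culture, incubated 24 h at 37 °C. MIC is the lowest concentration with no phenol-red colour change.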

With `N=C(Nc1ccc2ccc3cccnc3c2n1)c1ccc(Cl)c(Cl)c1`, the values for the MIC in test [1] and in test [2] were over 100 µM and 0.2 µM, respectively.
CUPRIC SULFATE: in test [1], the MIC is 700 µM.
As for `O=C(Nc1ccc2ccc3ccc(NC(=O)c4ccccc4)nc3c2n1)c1ccccc1`, the figures for the MIC in test [1] and in test [2] were over 100 µM and 0.05 µM, respectively.
As to `CCCCC(CC)C(=O)Nc1ccc2ccc3cccnc3c2n1` (configuration not stated), the MIC was over 100 µM in test [1] and 0.23 µM in test [2].
In the same order, the values of `Nc1ccc2ccc3ccc(N)nc3c2n1` are over 100 µM and 0.8 µM.
For the molecule `O=C(Nc1ccc2ccc3cccnc3c2n1)c1ccc(Cl)cc1`, the MIC was over 100 µM in test [1] and 0.023 µM in test [2].
In the same order, the values of `Cc1ccc(C(=O)Nc2ccc3ccc4cccnc4c3n2)cc1` are over 100 µM and 0.023 µM.
In the same order, the values of `CCCCc1ccc2ccc3ccc(NC(=O)c4ccc(C)cc4)nc3c2n1` are over 100 µM and 0.37 µM.
On the same counts, the results for `COc1ccc(C(=O)Nc2ccc3ccc4cccnc4c3n2)cc1` are over 100 µM and 0.046 µM.
Take `N=C(Nc1ccc2ccc3cccnc3c2n1)c1ccc(Cl)cc1`: the figures for the MIC in test [1] and in test [2] were over 100 µM and 0.2 µM, respectively.
On the same counts, the results for `N=C(Nc1ccc2ccc3cccnc3c2n1)c1ccccc1` are over 100 µM and 0.2 µM.
Consider `CC[C@H]1OC(=O)C[C@@H](O)[C@H](C)[C@@H](O[C@@H]2O[C@H](C)[C@@H](O[C@H]3C[C@@](C)(O)[C@@H](O)[C@H](C)O3)[C@H](N(C)C)[C@H]2O)[C@@H](CC=O)C[C@@H](C)C(=O)/C=C/C(C)=C/[C@@H]1CO[C@@H]1O[C@H](C)[C@@H](O)[C@@H](OC)[C@H]1OC` [TYLOSIN], for which the figures for the MIC in test [1] and in test [2] were 0.1 µM (≈ 0.0916 µg/mL) and 0.1 µM, respectively.
Consider `CCCCc1ccc2ccc3ccc(NC(=O)c4ccccc4)nc3c2n1`, for which the figures for the minimum inhibitory concentration (MIC) in test [1] and in test [2] were over 100 µM and 0.2 µM, respectively.
On the same counts, the results for `O=C(Nc1ccc2ccc3cccnc3c2n1)c1ccc(Cl)c(Cl)c1` are over 100 µM and 0.095 µM.
On the same counts, the results for `CCCCc1ccc2ccc3ccc(NC(=O)c4ccc(Cl)cc4)nc3c2n1` are over 100 µM and 0.75 µM.
In the same order, the values of `Nc1ccc2ccc3cccnc3c2n1` are over 100 µM and 3.1 µM.
As to `O=C(Nc1ccc2ccc3cccnc3c2n1)c1ccccc1`, the MIC in test [1] was over 100 µM; in test [2] it was 0.023 µM.
On the same counts, the results for `CCCCCCCCCC(=O)Nc1ccc2ccc3cccnc3c2n1` are over 100 µM and 0.37 µM.
In the same order, the values of `CCCCc1ccc2ccc3ccc(NC(=O)c4ccc(Cl)c(Cl)c4)nc3c2n1` are over 100 µM and 1.5 µM.
